The values below come from ChEMBL document CHEMBL1133605, “3,5-Bis(trifluoromethyl)pyrazoles: a novel class of NFAT transcription factor regulator” (J Med Chem, 2000).

The species entered for data set [1] is Homo sapiens. Kind of data set: In vitro protein binding in human serum at 5 ug/ml. The format is ADME. The procedure, abridged: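 Samples were incubated 30 min at room temperature, then ultrafiltered through a 30 000 MW cutoff device at 2000g for 25 min at room temperature. Free drug in the filtrate was quantified by HPLC.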
The species entered for data set [2] is Homo sapiens. Kind of data set: Inhibition of interleukin-2 (IL-2) synthesis in human whole blood stimulated by PMA/ionomycin. The format is functional. The procedure, abridged: (§1)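 Heparinized human whole blood was added to serially diluted compound and stimulated with a PMA (50 ng/mL) plus ionomycin mixture. After 24 h, plasma was collected by centrifugation and IL-2 was measured by in-house ELISA.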

Data set [3] can be described thus: Area under curve in rat at 4 mpk upon peroral administration. The format is ADME, organism-based. The following applies: in vivo, po, 4 mg/kg.
Data set [4] in a line: Oral bioavailability in rat (dose 4 mg/kg). The format is ADME, organism-based. The following applies: in vivo.
The nature of data set [5]: Half-life in rat at 4 mpk upon peroral administration. The following applies: in vivo, po, 4 mg/kg. The format is ADME, organism-based.
Data set [6] in a line: Maximum concentration in rat at 4 mpk upon peroral administration. The format is ADME, organism-based. Also noted: dose 4 mpk, route oral. The conditions noted are these: in vivo, po, 4 mg/kg.
A short description of data set [7]: Resistance evaluated in an ascaris-induced nonhuman primate model of asthma after 6 hour at 30 mg/kg dose. The format is functional. In outline: (§2)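 Antigen (Ascaris) inhalation challenge in nonhuman primates, with oral gavage dosing at -26, -2 and +22 h relative to inhalation. Respiratory system resistance was measured at baseline, at +10 min (immediate response) and at +6 h (late phase). Data are mean percentage inhibition versus crossover vehicle control, with paired t-test.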

A short description of data set [8]: Bronchoalveolar lavages was collected after 6 hr in an ascaris-induced nonhuman primate model of asthma at 30 mg/kg dose (for IL-5). The format is functional. The procedure, abridged: (§3)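 Ascaris-induced asthma model in nonhuman primates. Dosing by oral gavage at -26, -2 and +22 h relative to antigen inhalation. Bronchoalveolar lavage was taken at day -5 (baseline), at +6 h for IL-5, IL-8 and eotaxin, and at +48 h for eosinophil influx. Data are mean percentage inhibition versus crossover vehicle control, with paired t-test.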

A short description of data set [9]: Bronchoalveolar lavages was collected after 6 hr in an ascaris-induced nonhuman primate model of asthma at 30 mg/kg dose (for IL-8). The format is functional. The procedure, abridged:
as §3

Data set [10] is described as follows: Bronchoalveolar lavages was collected after 6 hr in an ascaris-induced nonhuman primate model of asthma at 30 mg/kg dose (for eotaxin). The format is functional. The procedure, abridged: as §3
Data set [11] is described as follows: Resistance evaluated in an ascaris-induced nonhuman primate model of asthma after 10 min at 30 mg/kg dose. The format is functional. In outline:
as §2

A short description of data set [12]: Bronchoalveolar lavages was collected after 48 hr in an ascaris-induced nonhuman primate model of asthma (for eosinophil influx, eos) at 25 mg/kg dose. The format is functional. The following applies: dose 30 mg/kg; in the assay text read “30 mg/kg” for “25 mg/kg”. In outline: as §3
For data set [13], the species on record is Homo sapiens. Kind of data set: Tested for interleukin-2 (IL-2) synthesis inhibition in human whole blood stimulated by PMA/ionomycin. The format is functional. The procedure, abridged:
as §1

Data set [14] is described as follows: Bronchoalveolar lavages was collected after 6 hr in an ascaris-induced nonhuman primate model of asthma at 25 mg/kg dose (for IL-5). The format is functional. The procedure, abridged: as §3
Data set [15] can be described thus: Bronchoalveolar lavages was collected after 6 hr in an ascaris-induced nonhuman primate model of asthma at 25 mg/kg dose (for eotaxin). The format is functional. The procedure, abridged: as §3
The nature of data set [16]: Resistance evaluated in an ascaris-induced nonhuman primate model of asthma after 6 hour at 25 mg/kg dose. The format is functional. In outline:
as §2

Data set [17] can be described thus: Bronchoalveolar lavages was collected after 48 hr (for eosinophil influx, eos) at 25 mg/kg dose. The format is functional. In outline:
as §3

Data set [18] can be described thus: Bronchoalveolar lavages was collected after 6 hr in an ascaris-induced nonhuman primate model of asthma at 1 mg/kg dose (for IL-8). The format is functional. The procedure, abridged: as §3
Data set [19] is described as follows: Bronchoalveolar lavages was collected after 6 hr in an ascaris-induced nonhuman primate model of asthma at 1 mg/kg dose (for eotaxin). The format is functional. In outline:
as §3

A short description of data set [20]: Resistance evaluated in an ascaris-induced nonhuman primate model of asthma after 6 hour at 1 mg/kg dose. The format is functional. The procedure, abridged:
as §2

Data set [21] in a line: Resistance evaluated in an ascaris-induced nonhuman primate model of asthma after 10 min at 1 mg/kg dose. The format is functional. In outline:
as §2

The nature of data set [22]: Bronchoalveolar lavages was collected after 6 hr in an ascaris-induced nonhuman primate model of asthma at 1 mg/kg dose (for IL-5). The format is functional. The procedure, abridged:
as §3

Data set [23] can be described thus: Inhibition of eosinophil influx in bronchoalveolar lavage after 48 hr at 1 mg/kg dose.

Consider `O=C(Nc1ccc(-n2nc(C(F)(F)F)cc2C(F)(F)F)cc1)c1ccc(Cl)cc1`, for which the Binding in the data set listed under Homo sapiens [1] was found to be 99.9%. The 50% inhibitory concentration (IC50) in the data set listed under Homo sapiens [2] worked out at 6030 nM.

As for `O=C(Nc1ccc(-n2nc(C(F)(F)F)cc2C(F)(F)F)cc1)c1cc(F)ccc1F`, the Binding in the data set filed under Homo sapiens [1] amounted to 99.9%. In the data set listed under Homo sapiens [2], this compound came in with a 50% inhibitory concentration (IC50) of 372 nM.

The compound `CSc1cc(C(F)(F)F)nn1-c1ccc(NC(=O)c2ccncc2F)cc1` yielded an AUC in data set [3] of 7790 ng·h/mL. The same compound gave a bioavailability in [4] of 63%. Further, the half-life in data set [5] is 5.2 h. In data set [6], this compound gave a Cmax of 870 ng/mL. In the data set filed under Homo sapiens [2], the IC50 was 944 nM.

The compound `Cc1noc(C)c1C(=O)Nc1ccc(-n2nc(C(F)(F)F)cc2C(F)(F)F)cc1` yielded a Binding in the data set listed under Homo sapiens [1] of 99.6%. Also, inhibition in the data set listed under Homo sapiens [2] was half-maximal at 1980 nM (IC50).

With `N#Cc1cc(C(F)(F)F)nn1-c1ccc(NC(=O)c2ccccc2F)cc1`, the area under the curve (AUC) in data set [3] was found to be 3240 ng·h/mL. For the same compound, in data set [4], the bioavailability was 31%. The compound further showed a half-life in data set [5] of 6.2 h. The highest concentration (Cmax) in data set [6] turned out to be 280 ng/mL. In addition, the IC50 in the data set filed under Homo sapiens [2] came to 304 nM.

Regarding `O=C(Nc1ccc(-n2nc(C(F)(F)F)cc2[N+](=O)[O-])cc1)c1ccncc1F`, the AUC in [3] was found to be 310 ng·h/mL. Besides, the bioavailability in data set [4] came to 18%. The half-life in data set [5] was 1.7 h. The same compound gave a Cmax in data set [6] of 220 ng/mL. This compound returned a half-inhibitory concentration (IC50) in the data set listed under Homo sapiens [2] of 440 nM.

`O=C(Nc1ccc(-n2nc(C(F)(F)F)cc2C(F)(F)F)cc1)c1ccccc1Cl`: the Binding in the data set listed under Homo sapiens [1] was 99.9%. Also, in the data set listed under Homo sapiens [2], the IC50 was 914 nM.

Turning to `O=C(Nc1ccc(-n2nc(C(F)(F)F)cc2C(F)(F)F)cc1)c1cccc(F)c1F`, in the data set listed under Homo sapiens [1], the Binding turned out to be 99.9%. In the data set filed under Homo sapiens [2], this compound gave an IC50 of 405 nM.

The compound `O=C(Nc1ccc(-n2nc(C(F)(F)F)cc2C(F)(F)F)cc1)c1ccncc1F` gave a Binding in the data set filed under Homo sapiens [1] of 99.7%. In the data set listed under Homo sapiens [2], this compound came in with an IC50 of 496 nM.

In the data set listed under Homo sapiens [1], `O=C(Nc1ccc(-n2nc(C(F)(F)F)cc2C(F)(F)F)cc1)c1cc(F)cc(F)c1F` had a Binding of 99.9%. In the data set listed under Homo sapiens [2], this compound gave an IC50 of 1470 nM.

The compound `O=C(Nc1ccc(-n2nc(C(F)(F)F)cc2OC(F)F)cc1)c1ccncc1F` came in with an exposure (AUC) in [3] of 7750 ng·h/mL. Moreover, the bioavailability in [4] turned out to be 74%. Besides, the half-life in data set [5] is 6.8 h. The peak level in data set [6] (Cmax) was 610 ng/mL. Besides, the IC50 in the data set listed under Homo sapiens [2] was determined as 182 nM. Further, the inhibition in [7] was determined as 69%; in data set [8], 73%; in [9] it was 69%; in data set [10] it was 56%; in data set [11], 61%; in [12], 185%.

For `COc1cc(C(F)(F)F)nn1-c1ccc(NC(=O)c2ccncc2F)cc1`, the exposure (AUC) in data set [3] was 3050 ng·h/mL. The same compound showed a bioavailability in data set [4] of 68%. In data set [5], this compound showed a half-life of 1 h. This compound also gave a Cmax in data set [6] of 1480 ng/mL. This compound displayed an IC50 in the data set listed under Homo sapiens [2] of 261 nM.

Take `Cc1nnsc1C(=O)Nc1ccc(-n2nc(C(F)(F)F)cc2C(F)(F)F)cc1`: the Binding in the data set filed under Homo sapiens [1] came out at 99.8%. Further, in the data set filed under Homo sapiens [2], 1740 nM corresponded to half-maximal inhibition (IC50).

On to `O=C(Nc1ccc(-n2[nH]c(C(F)(F)F)cc2=O)cc1)c1ccncc1F`, for which the inhibition in the data set filed under Homo sapiens [13] amounted to 16%.

For the compound `N#Cc1cc(C(F)(F)F)nn1-c1ccc(NC(=O)c2ccncc2F)cc1`, in [3], the AUC is 10900 ng·h/mL. The same compound showed a bioavailability in [4] of 78%. The compound further showed a half-life in data set [5] of 4.3 h. The Cmax in data set [6] was determined as 1090 ng/mL. For the same compound, half-maximal inhibition in the data set filed under Homo sapiens [2] (IC50) was put at 240 nM.

As to `CC(=O)c1cc(C(F)(F)F)nn1-c1ccc(NC(=O)c2ccccc2F)cc1`, in data set [3], the area under the curve (AUC) amounted to 1110 ng·h/mL. This compound had a bioavailability in data set [4] of 5%. In [6], the peak level (Cmax) was 120 ng/mL. The compound also came in with an IC50 in the data set listed under Homo sapiens [2] of 1580 nM.

Consider `O=C(Nc1ccc(-n2nc(C(F)(F)F)cc2Cl)cc1)c1ccncc1F`, for which, in data set [3], the area under the curve (AUC) stood at 11000 ng·h/mL. This compound also gave a bioavailability in [4] of 79%. Also, in [5], the half-life is 4.8 h. In data set [6], this compound came in with a Cmax of 780 ng/mL. The IC50 in the data set filed under Homo sapiens [2] is 158 nM.

The compound `O=C(Nc1ccc(-n2nc(C(F)(F)F)cc2C(F)(F)F)cc1)c1ccccc1F` had a Binding in the data set filed under Homo sapiens [1] of 99.9%. In the data set filed under Homo sapiens [2], this compound registered a concentration for half-maximal inhibition (IC50) of 2270 nM.

Compound `O=C(Nc1ccc(-n2nc(C(F)(F)F)cc2Br)cc1)c1ccncc1F` returned an AUC in data set [3] of 16400 ng·h/mL. Also, in data set [4], the bioavailability turned out to be 94%. The compound further had a half-life in data set [5] of 7.2 h. Besides, in [6], the peak level (Cmax) was 1040 ng/mL. Further, in the data set listed under Homo sapiens [2], the IC50 is 288 nM.

On to `COc1cc(C(F)(F)F)nn1-c1ccc(NC(=O)c2ccccc2F)cc1`, for which the exposure (AUC) in data set [3] came out at 970 ng·h/mL. The compound further had a bioavailability in [4] of 26%. Besides, in [6], the Cmax turned out to be 70 ng/mL. Further, inhibition in the data set listed under Homo sapiens [2] was half-maximal at 570 nM (IC50).

`O=C(Nc1ccc(-n2nc(C(F)(F)F)cc2C(F)(F)F)cc1)c1ccncc1`: the Binding in the data set filed under Homo sapiens [1] is 99.7%. In the data set listed under Homo sapiens [2], this compound returned an IC50 of 701 nM.

For `C/C=C/C[C@@H](C)[C@@H](O)[C@H]1C(=O)N[C@@H](CC)C(=O)N(C)CC(=O)N(C)[C@@H](CC(C)C)C(=O)N[C@@H](C(C)C)C(=O)N(C)[C@@H](CC(C)C)C(=O)N[C@@H](C)C(=O)N[C@H](C)C(=O)N(C)[C@@H](CC(C)C)C(=O)N(C)[C@@H](CC(C)C)C(=O)N(C)[C@@H](C(C)C)C(=O)N1C` [CYCLOSPORINE], the inhibition in data set [14] worked out at 92%; in [15], 62%; in [16], 90%; in [17], 137%.

For `C[C@]12C=CC(=O)C=C1CC[C@@H]1[C@@H]2[C@@H](O)C[C@@]2(C)[C@H]1CC[C@]2(O)C(=O)CO` [PREDNISOLONE], the inhibition in data set [18] was determined as 9%; in data set [19], 67%; in [20] it was 57%; in data set [21], 24%; in data set [22] it was 94%; in data set [23] it was 106%.
